Data on 12 compounds can be found in ChEMBL document CHEMBL3232748, “Effect of the 3- and 4-methyl groups on the opioid receptor properties of N-substituted trans-3,4-dimethyl-4-(3-hydroxyphenyl)piperidines” (2014).

For assay [1], the target named is Mu-type opioid receptor (Homo sapiens) (UniProt P35372). Put plainly: Antagonist activity at human mu opioid receptor expressed CHO cells assessed as inhibition of [35S]-GTP[gammaS] binding at 10 uM. Type of assay: cell-based. An outline of the steps:
(§1)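 Antagonism of [³⁵S]GTPγS binding stimulated by DAMGO (μ), DPDPE (δ) or U69,593 (κ) in CHO cells expressing the human receptor, tested at 10 μM.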

Assay [2] deals with Delta-type opioid receptor (Homo sapiens) (UniProt P41143). In words: Antagonist activity at human delta opioid receptor expressed CHO cells assessed as inhibition of [35S]-GTP[gammaS] binding at 10 uM. Format: functional, cell-based. An outline of the steps:
as §1

The target of assay [3] is Mu-type opioid receptor (Homo sapiens) (UniProt P35372). Put plainly: Agonist activity at human mu opioid receptor expressed CHO cells assessed as inhibition of [35S]-GTP[gammaS] binding at 10 uM. Type of assay: cell-based. An outline of the steps:
(§2)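 Single-point screen at 10 μM for intrinsic agonist activity in a [³⁵S]GTPγS binding assay, using membranes from CHO cells overexpressing the human μ, κ or δ opioid receptor.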

In assay [4] the target is Kappa-type opioid receptor (Homo sapiens) (UniProt P41145). In words: Agonist activity at human kappa opioid receptor expressed CHO cells assessed as inhibition of [35S]-GTP[gammaS] binding at 10 uM. Type of assay: functional, cell-based. The method, boiled down: as §2
Assay [5] concerns the target Delta-type opioid receptor (Homo sapiens) (UniProt P41143). Put plainly: Agonist activity at human delta opioid receptor expressed CHO cells assessed as inhibition of [35S]-GTP[gammaS] binding at 10 uM. Format: functional, cell-based. An outline of the steps:
as §2

Assay [6] is filed under the species Mus musculus. In words: Analgesic activity in mouse assessed as antagonism of morphine-induced antinociception by writhing test. Type of assay: functional.
The target in assay [7] is Kappa-type opioid receptor (Homo sapiens) (UniProt P41145). In words: Antagonist activity at human kappa opioid receptor expressed CHO cells assessed as inhibition of [35S]-GTP[gammaS] binding at 10 uM. Format: functional, cell-based. The method, boiled down: as §1
Assay [8] is filed under the species Mus musculus. In words: Analgesic activity in mouse assessed as antagonism of U50488-induced antinociception by writhing test. Type of assay: functional.
Assay [9] addresses Delta-type opioid receptor (Homo sapiens) (UniProt P41143). In words: Agonist activity at human delta opioid receptor expressed CHO cells assessed as inhibition of [35S]-GTP[gammaS] binding. Format: functional, cell-based. An outline of the steps: (§3)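 Agonist concentration–response in a [³⁵S]GTPγS binding assay at human δ receptor in CHO cells, using eight concentrations chosen to define the upper and lower asymptotes. EC₅₀ and Emax were calculated, with Emax given as a percentage of the maximum for DPDPE run on the same plate. Values are mean ± SE from at least three independent experiments.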

For assay [10] the target is unchanged. Put plainly: Agonist activity at human delta opioid receptor expressed CHO cells assessed as inhibition of [35S]-GTP[gammaS] binding relative to DPDPE maximal response. Type of assay: functional, cell-based. The method, boiled down:
as §3

Assay [11] is filed under the species Homo sapiens. In words: Selectivity, ratio of Ke for human delta opioid receptor to ratio of Ke for human kappa opioid receptor. An outline of the steps: (§4)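 Agonist-stimulated [³⁵S]GTPγS binding in CHO cells overexpressing the human receptor, stimulated by DAMGO (μ), DPDPE (δ) or U69,593 (κ). Agonist concentration–response curves were run with or without a fixed test concentration, using at least two test concentrations. Ke = [L]/(DR − 1) was calculated only when the agonist EC₅₀ shifted at least 4-fold. Values are mean ± SE from at least three experiments, and selectivity comes from the Ke values.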

Assay [12] is filed under the species Homo sapiens. Put plainly: Selectivity, ratio of Ke for human mu opioid receptor to ratio of Ke for human kappa opioid receptor. An outline of the steps: as §4

Active and inactive are the calls of the source. The calls are words filed in the database; no cut-off is given here.

Chain of Mu-type opioid receptor (Homo sapiens) (P35372 whole entry): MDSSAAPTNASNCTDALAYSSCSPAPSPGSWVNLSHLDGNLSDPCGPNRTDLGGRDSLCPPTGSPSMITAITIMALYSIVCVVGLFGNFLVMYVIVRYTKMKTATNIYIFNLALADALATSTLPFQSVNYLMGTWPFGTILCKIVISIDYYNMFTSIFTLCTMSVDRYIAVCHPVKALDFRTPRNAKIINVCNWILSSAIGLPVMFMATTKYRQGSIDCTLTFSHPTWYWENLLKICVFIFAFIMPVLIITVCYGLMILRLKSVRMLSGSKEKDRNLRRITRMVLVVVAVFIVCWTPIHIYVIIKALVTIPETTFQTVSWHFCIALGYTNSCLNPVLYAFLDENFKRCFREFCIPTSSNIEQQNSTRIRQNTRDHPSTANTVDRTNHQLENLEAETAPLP
Chain of Kappa-type opioid receptor (Homo sapiens) (P41145 whole entry): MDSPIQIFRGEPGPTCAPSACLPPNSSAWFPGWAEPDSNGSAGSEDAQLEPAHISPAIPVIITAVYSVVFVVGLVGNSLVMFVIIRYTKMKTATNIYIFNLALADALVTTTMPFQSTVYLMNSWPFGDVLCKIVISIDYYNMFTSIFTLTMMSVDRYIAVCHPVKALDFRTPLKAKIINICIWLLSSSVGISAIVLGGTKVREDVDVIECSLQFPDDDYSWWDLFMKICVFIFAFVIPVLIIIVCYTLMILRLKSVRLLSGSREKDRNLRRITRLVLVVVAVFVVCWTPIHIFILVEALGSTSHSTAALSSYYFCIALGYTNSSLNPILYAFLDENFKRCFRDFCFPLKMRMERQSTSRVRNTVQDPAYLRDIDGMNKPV
Chain of Delta-type opioid receptor (Homo sapiens) (P41143 whole entry): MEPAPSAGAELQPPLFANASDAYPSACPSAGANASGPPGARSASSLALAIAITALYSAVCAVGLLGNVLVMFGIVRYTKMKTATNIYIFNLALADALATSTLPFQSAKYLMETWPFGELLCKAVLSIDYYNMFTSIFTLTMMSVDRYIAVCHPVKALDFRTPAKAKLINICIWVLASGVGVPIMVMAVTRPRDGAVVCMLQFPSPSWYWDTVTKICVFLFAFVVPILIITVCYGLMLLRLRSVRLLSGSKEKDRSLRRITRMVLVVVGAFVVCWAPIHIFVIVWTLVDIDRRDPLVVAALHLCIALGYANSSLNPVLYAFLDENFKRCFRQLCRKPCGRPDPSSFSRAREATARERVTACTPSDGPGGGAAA

Turning to `CN1CCC(c2cccc(O)c2)CC1`, the result in assay [1], in assay [2], in assay [3], in assay [4] and in assay [5] was inactive.
For the compound `C[C@H]1CN(CCCc2ccccc2)CC[C@@]1(C)c1cccc(O)c1`, in the assay listed under Mus musculus [6], the AD50 amounted to 0.28 mg/kg.
Consider `CC1CN(C)CCC1c1cccc(O)c1` (configuration not stated), for which the result in assay [2] was inactive.
In the case of `CC1(c2cccc(O)c2)CCN(CCCc2ccccc2)CC1`, the result in assay [1] and in [7] was inactive.
For `C[C@H]1CN(C)CC[C@@]1(C)c1cccc(O)c1`, the result in assay [3], in [4] and in [5] was inactive. The AD50 is 0.74 mg/kg in the assay listed under Mus musculus [6] and more than 5 mg/kg in the assay filed under Mus musculus [8].
For the compound `CN1CCC(C)(c2cccc(O)c2)CC1`, the ED50 in assay [9] worked out at 8.3 µM; in the assay listed under Mus musculus [6] (Mus musculus) it was 3.4 mg/kg. The maximal effect (Emax) in [10] came to 64%.
Consider `Oc1cccc(N2CCN(CCCc3ccccc3)CC2)c1`, for which the result in [3], in [4] and in assay [5] was inactive.
With `Oc1cccc(C2CCN(CCCc3ccccc3)CC2)c1`, the results for the Ratio Ke in the assay filed under Homo sapiens [11] and in the assay listed under Homo sapiens [12] were 72 and 13, respectively. Besides, the outcome in assay [1] and in [7] was inactive.
`CN1CCN(c2cccc(O)c2)CC1`: the outcome in [7], in assay [3], in [4] and in [5] was inactive.
With `CC1CN(CCCc2ccccc2)CCC1c1cccc(O)c1` (configuration not stated), the result in assay [1] and in [7] was inactive.
Consider `C[C@H]1CN(CCCc2ccccc2)CCN1c1cccc(O)c1`, for which the result in assay [3], in [4] and in assay [5] was inactive.
In the case of `C[C@H]1CN(C)CCN1c1cccc(O)c1`, the outcome in assay [2], in assay [3], in assay [4] and in assay [5] was inactive.
